In the library only some 3.4% were active in any assay of this set; here they are far more common.
GPR7 antag: antagonists of human GPR7 (neuropeptides B/W receptor 1); P48145; GPR7-expressing cells, fluorescence antagonist assay; inhibition, % at 4.4 µM; hit rate 1.1% among 290,000; AID 1861; in the data active = inhibition above about 16%, passing the limit was not always enough;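 also: cells stimulated with the agonist NPW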
Target sequence (P48145 whole entry, looked up): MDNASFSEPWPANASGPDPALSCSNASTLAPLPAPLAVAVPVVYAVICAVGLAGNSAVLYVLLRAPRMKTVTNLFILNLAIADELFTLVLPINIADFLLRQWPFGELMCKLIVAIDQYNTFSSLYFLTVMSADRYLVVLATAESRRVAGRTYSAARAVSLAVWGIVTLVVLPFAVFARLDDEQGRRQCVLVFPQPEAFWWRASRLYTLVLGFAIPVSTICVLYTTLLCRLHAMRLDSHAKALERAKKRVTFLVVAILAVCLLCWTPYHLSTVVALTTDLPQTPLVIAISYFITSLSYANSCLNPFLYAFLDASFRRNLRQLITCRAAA
LANA-H2B inh: blocks KSHV LANA binding to histone H2A/H2B; cell-free LANA-H2A/H2B peptide, fluorescence polarization; Q9QR71; AID 2629; inhibition, % (concentration not given with the values); hit rate 0.6% among 320,000; in the data active = inhibition mostly above about 10%, no sharp cut-off; inactive = mostly below about 6.7%
TRPN1 ag: activates the zebrafish TRPN1 channel; HEK293 zebrafish TRPN1-YFP, Fluo-8 calcium fluorescence; 100% = response to 87 µM carbachol; activation, % at 3 µM; hit rate 0.18% among 220,000; AID 1424;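 active = activation above its plate's cutoff, the mean activation of test wells on that plate plus 3 SD, cut at about 19% in these data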
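Material: zebrafish TRPN1-YFP in HEK293 cells. Doses: one dose of 3 µM, 0.3% DMSO. Incubation: dye 1 h 37 °C plus 30 min RT. Measured by: intracellular calcium fluorescence with Fluo-8.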
TRPML3 ag: human mucolipin-3 channel agonism | hit rate 0.29% among 220,000 | AID 1448 | activation, % at 3 µM | Q8TDD5 | HEK293 TRPML3-YFP, Fluo-8 calcium fluorescence; 100% = the carbachol control signal;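 active = activation above its plate's cutoff, the mean activation of the plate's test wells plus 3 SD, cut at about 12% in these data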
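Test system: HEK293 cells stably carrying human TRPML3-YFP; Doses: single dose, 3 µM final nominal compound, 0.3% DMSO final; Schedule: dye loading 1 h 37 °C then 30 min ambient, 125 s read; Technique: Fluo-8 calcium fluorescence; Benchmarks: high control carbachol 87 µM, low control DMSO.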
TAAR1 ag: agonists of human TAAR1 | CHO RD-HGA16 TAAR1, Fluo-8 calcium fluorescence; vehicle wells 0%, saturating PEA agonist 100% | activation, % at 3 µM | hit rate 0.99% among 360,000 | AID 624467;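 active = activation above the mean activation of all test compounds in the run plus 3 SD, cut at about 38% in these data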
Target sequence (Q96RJ0 whole entry, looked up): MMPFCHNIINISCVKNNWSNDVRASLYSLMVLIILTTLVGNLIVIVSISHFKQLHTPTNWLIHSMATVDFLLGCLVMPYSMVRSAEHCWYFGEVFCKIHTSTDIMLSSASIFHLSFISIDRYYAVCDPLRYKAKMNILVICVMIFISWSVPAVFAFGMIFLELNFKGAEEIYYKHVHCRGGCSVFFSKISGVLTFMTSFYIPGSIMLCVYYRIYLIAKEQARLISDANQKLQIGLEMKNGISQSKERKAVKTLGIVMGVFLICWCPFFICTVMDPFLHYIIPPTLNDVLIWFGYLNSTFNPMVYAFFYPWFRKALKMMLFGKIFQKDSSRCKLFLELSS
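Assay system: CHO-derived RD-HGA16 cells with stable Gα16 and human TAAR1; timing: 17-24 h seeding, 75 min 37 °C dye, 30 min RT; read-out: % activation from peak over basal fluorescence ratio, DMSO-to-PEA scaled; measured by: kinetic Fluo-8 calcium fluorescence; benchmarks: low control DMSO, high control PEA (EC100); doses: 3 µM single concentration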
TAAR1 antag: antagonists of human TAAR1; Q96RJ0; inhibition, % at 3 µM; CHO RD-HGA16 TAAR1, Fluo-8 calcium fluorescence, antagonist; hit rate 1.5% among 360,000; AID 624466;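 active = inhibition above a per-plate cutoff, the mean inhibition of test compounds on that plate plus 3 SD, cut at about 49% in these data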
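Test system – hTAAR1-expressing CHO RD-HGA16 cells, Gα16-coupled · Reagent – β-PEA at EC80 concentration, post-compound challenge · Compound dosing – 3 µM, single point · Timing – 140 s kinetic read after compound, 140 s after agonist · Detection – Fluo-8 intracellular calcium dye fluorescence, real-time kinetic reads · Control set – DMSO and EC80 PEA controls · Repeats – n of 1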
TAAR1 ag conf: human TAAR1 agonism, confirmed. shares compounds with TAAR1 ag. CHO RD-HGA16 TAAR1, Fluo-8 calcium fluorescence; scaled: DMSO 0%, maximal phenethylamine 100%. activation, % at 3 µM. hit rate 82% among 2,400;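 active = activation above a cutoff set at the run's mean compound activation plus 3 SD, cut at about 39% in these data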
Ga16 nonsel ag: nonselective agonism, TAAR1 counter-screen. AID 651787. CHO-Ga16 parental, Fluo-8 calcium fluorescence; normalized to maximal ATP response, DMSO zero. activation, % at 3 µM. shares compounds with TAAR1 ag. hit rate 50% among 2,400;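 active = activation above the run cutoff, the mean activation over all tested wells plus 3 SD, cut at about 12% in these data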
TAAR1 desens: TAAR1 response desensitization, agonist counter-screen; hit rate 46% among 2,400; AID 651951; shares compounds with TAAR1 ag; inhibition, % at 3 µM; CHO RD-HGA16 hTAAR1, Fluo-8 calcium, beta-PEA response inhibition;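 active = inhibition above the run cutoff, the mean inhibition of all test compounds plus 3 SD, cut at about 49% in these data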;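 also: beta-PEA stimulus applied at its EC80; loss of beta-PEA calcium signal after compound pretreatment read as receptor desensitization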
Ga16 nonsel ant: nonselective Ga16 antagonist in TAAR1 agonist counter-screen. CHO-Ga16 ATP-induced calcium, Fluo-8 fluorescence. hit rate 39% among 2,400. shares compounds with TAAR1 ag. inhibition, % at 3 µM. AID 651952;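 active = inhibition above the plate's mean compound inhibition plus 3 SD, computed per plate, cut at about 22% in these data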
Hits are given with their value; – = inactive; · = no result shown.

SMILES | GPR7 antag | LANA-H2B inh | TRPN1 ag | TRPML3 ag | TAAR1 ag | TAAR1 antag | TAAR1 ag conf | Ga16 nonsel ag | TAAR1 desens | Ga16 nonsel ant
NC(CCc1ccccc1)c1csc(NC(=O)Nc2cccc(C(F)(F)F)c2)n1 (centres undefined) | · | · | · | · | 48.6 | – | 39.4 | 19.4 | – | 39.5
O=c1cc(N/N=C/c2ccccc2)[nH]c(=O)[nH]1 | · | – | · | · | 58 | – | 84 | 15 | 90 | –
O=C(NNC(=O)c1ccccc1OCc1ccccc1)c1ccccc1F | – | – | · | · | – | – | · | · | · | ·
N#C/C(=C\c1ccc(N2CCOCC2)o1)c1nc2ccccc2[nH]1 | – | · | – | – | 92.1 | – | 76.4 | 100.5 | 58.4 | 52.2
Cc1cc(Br)cn2c(Cc3ccsc3)c(-c3cccc(Br)c3)nc12 | · | · | · | · | – | – | · | · | · | ·
O=C1C=C(c2ccccc2)C(=O)N1Nc1ccccc1 | – | – | – | – | 51.3 | – | 70.2 | 47.6 | – | 35.3
C#CCOc1ccc(/C=C2/C(=O)NN(c3ccc(F)cc3)C2=O)cc1OC | – | – | · | · | 99 | – | 92 | 55 | – | –
CC(C)c1c(C(=O)N/N=C/c2ccsc2)nnn1-c1nonc1N | – | – | · | · | 104.7 | – | 124.2 | 82.5 | – | –
C#C[C@]1(O)CCC2C3CCC4=Cc5oncc5CC4(C)C3CCC21C (some centres undefined) | · | 13.1 | · | · | 62.0 | 75.9 | 59.6 | 42.8 | 53.7 | 35.9
COc1ccc(CCNCC(O)COc2ccc(OC)cc2C(C)(C)C)cc1 (centres undefined) | – | – | · | · | 65.6 | – | 95.8 | 13.9 | 69.6 | –
O=C(c1ccccc1)N1CCC(=O)N(C(CO)Cc2ccccc2)CC1 (centres undefined) | · | – | · | · | – | – | · | · | · | ·
COC(=O)c1ccc2nc(-c3ccco3)c(Cc3ccsc3)n2c1 | · | · | · | · | – | – | · | · | · | ·
COc1ccccc1CNC(=O)C(C)Sc1ccsc1[N+](=O)[O-] (centres undefined) | – | – | – | – | – | – | · | · | · | ·
Cc1ccc([C@H]2C[C@H](O)[C@@H](n3cc(C4CC4)nn3)CN2C(=O)c2cccs2)cc1 | · | · | · | · | – | – | · | · | · | ·
COc1ccc(-n2nc3c(N4CCC(C(=O)NCC(C)c5ccccc5)CC4)nnc(C)c3c2C)cc1 (centres undefined) | – | – | · | · | 59.3 | – | 56.4 | – | – | –
COc1ccc(C(N)c2csc(Nc3ncccn3)n2)cc1 (centres undefined) | · | · | · | · | – | – | · | · | · | ·
Cc1ccc(-c2csc(N3CCN(c4cc5c(cc4Cl)nc(-c4ccncc4)n5CCN4CCCCC4)CC3)n2)cc1 | – | – | · | · | – | – | · | · | · | ·
CCCCOCC1CN(CCCC)S(=O)(=O)c2c(NCc3cc(OC)c(OC)c(OC)c3)cccc2O1 (centres undefined) | · | · | · | · | – | – | · | · | · | ·
CCC1(CC)NC(=O)N(CC(=O)OCC(=O)Nc2ccccc2OC(F)F)C1=O | · | – | · | · | – | – | · | · | · | ·
CCc1cc2ccccc2nc1SCC(=O)Nc1cc(C)on1 | – | – | – | – | 47.9 | – | – | – | – | –
COc1ccccc1-c1cnc(C(O)c2ccc(Cl)cc2C)[nH]1 (centres undefined) | · | · | · | · | – | – | · | · | · | ·
CN1/C(=C\C=C2/SC(=S)N(CC(=O)O)C2=O)C(C)(C)c2ccccc21 | – | – | 41 | 12 | 235 | 84 | 114 | 121 | 66 | 61
CCCCCCCCN1C(=O)[C@H](CC(=O)NCC2CCCCC2)C[C@@]2(C(=O)OCC)CCC=C12 | · | · | · | · | – | – | · | · | · | ·
Cc1nnc(SCC(=O)NCCC2=CCCCC2)[nH]c1=O | · | – | · | · | 74 | 69 | 95 | – | 88 | –
COC(=O)c1cccc(-n2sc3ccccc3c2=O)c1 | · | – | · | · | 63 | – | 50 | 22 | – | –
SMILES | GPR7 antag | LANA-H2B inh | TRPN1 ag | TRPML3 ag | TAAR1 ag | TAAR1 antag | TAAR1 ag conf | Ga16 nonsel ag | TAAR1 desens | Ga16 nonsel ant
O=C(Nc1ccccc1)Nc1ccc(NC(=O)c2ccccc2O)cc1 | – | – | · | · | 70.4 | 80.7 | 101.3 | 12.8 | 97.3 | 29.6
O=S(=O)(c1ccccc1)c1nc(NCc2ccccc2)sc1Cl | – | – | – | – | – | – | · | · | · | ·
BrC(=C\c1ccccc1)/C=N/Nc1ccc2nncn2n1 | – | – | – | – | 67.2 | – | 44.4 | 36.9 | – | –
COc1ccc(NC(=O)C(C)Sc2nnc(C3CC3)n2C2CC2)cc1 (centres undefined) | · | – | · | · | – | – | · | · | · | ·
CC(C)Cn1c(=S)[nH]c2ccccc2c1=O | – | – | – | – | – | – | · | · | · | ·
Cc1ccc(-c2cc(C(=O)OCC(=O)NC3CC3)c3ccccc3n2)cc1 | · | · | · | · | – | – | · | · | · | ·
CC(=O)c1cccc(OCC(O)CNCC2COc3ccccc3O2)c1 (centres undefined) | – | – | · | · | 46.1 | – | 69.9 | – | – | –
OC[C@@H]1CN(CCc2ccccc2)C[C@H](n2cnc3c(NCc4ccc(F)cc4)ncnc32)O1 | · | · | · | · | 66 | – | 75 | – | – | –
Nc1sc2c(c1C(=O)NCCc1ccccc1)CCCC2 | · | · | · | · | 76.3 | 63.7 | 89.8 | – | 78.5 | –
C[C@H](CO)N1C[C@H](C)[C@@H](CN(C)S(=O)(=O)c2cccs2)Oc2ccc(NS(=O)(=O)c3ccccc3)cc2C1=O | · | – | · | · | – | – | · | · | · | ·
CCC(=O)c1ccc(OC(=O)c2ccc(Br)o2)cc1 | – | – | – | – | 123.3 | 83.7 | 76.0 | 71.0 | 63.5 | 50.8
COC(=O)N1Cc2ccnnc2CC1c1ccccc1-c1ccc(OC)cc1 (centres undefined) | · | · | · | · | – | – | · | · | · | ·
O=C(O)C1C2C=CC(O2)C1C(=O)NC1CCCc2ccccc21 (centres undefined) | – | – | – | – | 55.1 | – | 48.8 | – | – | –
Nc1sc2c(c1C(=O)NCCc1ccccc1)CCC2 | – | – | – | – | 53.5 | – | 81.1 | – | 61.4 | –
CC(=O)Nc1ccc(S(=O)(=O)NCC2CCN(C(=O)C(=O)c3cc4ccccc4o3)CC2)cc1 | · | · | · | · | – | – | · | · | · | ·
CC(C)c1c(C(=O)N/N=C/c2cccs2)nnn1-c1nonc1N | – | – | · | · | 90.5 | – | 108.1 | 72.2 | – | –
CCOC(=O)C1(C)CCN1C(=O)c1ccco1 (centres undefined) | · | · | · | · | – | – | · | · | · | ·
O=c1cc(C=NNc2ccccc2)[nH]c(=O)[nH]1 | · | · | · | · | · | · | · | – | · | –
